Measured values: ChEMBL document CHEMBL1828561, “Identification of a potent and selective free fatty acid receptor 1 (FFA1/GPR40) agonist with favorable physicochemical and in vitro ADME properties” (J Med Chem, 2011)
Calls of active or inactive are those of the source. The calls are words filed in the database; no cut-off is given here.

Legend:
1321-N1 [1] = experiment: Selectivity for human FFA1 receptor expressed in human 1321N1 cells over A1 receptor; type: cell-based
1321-N1 [2] = experiment: Selectivity for human FFA1 receptor expressed in human 1321N1 cells over D1 receptor; type: cell-based
1321-N1 [3] = experiment: Selectivity for human FFA1 receptor expressed in human 1321N1 cells over NK2 receptor; type: cell-based
1321-N1 [4] = experiment: Selectivity for human FFA1 receptor expressed in human 1321N1 cells over CCK1 receptor; type: cell-based
1321-N1 [5] = experiment: Selectivity for human FFA1 receptor expressed in human 1321N1 cells over 5HT3 receptor; type: cell-based
CYP3A4 = CYP3A4 (Homo sapiens, UniProt P08684); experiment: Inhibition of CYP3A4 at 10 uM; type: ADME
CYP2D6 = CYP2D6 (Homo sapiens, UniProt P10635); experiment: Inhibition of CYP2D6 at 10 uM; type: ADME
[6] = Octanol-phosphate buffer partition coefficient, log D of the compound at pH 7.4 by HPLC analysis; type: physicochemical
1321-N1 [7] = experiment: Selectivity for human FFA1 receptor expressed in human 1321N1 cells over Y2 receptor; type: cell-based
1321-N1 [8] = experiment: Selectivity for human FFA1 receptor expressed in human 1321N1 cells over beta2 receptor; type: cell-based
1321-N1 [9] = experiment: Selectivity for human FFA1 receptor expressed in human 1321N1 cells over AT1 receptor; type: cell-based
1321-N1 [10] = experiment: Selectivity for human FFA1 receptor expressed in human 1321N1 cells over dopamine transporter; type: cell-based
[11] = target: T1, Free fatty acid receptor 1 (Homo sapiens, UniProt O14842); experiment: Agonist activity at human FFA1 receptor expressed in human HEK293 assessed as accumulation of IP1 by time-resolved fluorescence assay; type: functional, cell-based
In short: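 Doxycycline-inducible FLAG-tagged human FFA1 in Flp-In T-Rex HEK293 cells, 100 000 cells/well (384-well). 20 min at 37 °C, then ligands in HBSS/10 mM HEPES/50 mM LiCl for 30 min. HTRF IP1 kit (d2 conjugate, Eu cryptate anti-IP1), 60 min at room temperature. 665/620 nm ratio expressed as ΔF%, normalized to maximal response at 10 μM of the reference agonist; n = 5.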

1321-N1 [12] = experiment: Selectivity for human FFA1 receptor expressed in human 1321N1 cells over A2A receptor; type: cell-based
[13] = target: Free fatty acid receptor 1 (Rattus norvegicus) (UniProt Q8K3T4); experiment: Agonist activity at FFA1 receptor in rat INS-1E cells assessed as increase in glucose-stimulated insulin production at 10 uM after 1 hr by radioimmunoassay in presence of 12 mM glucose; type: functional, cell-based
In short: (§1)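 Rat INS-1E cells seeded at 100 000 cells/mL in 24-well plates for 2 days. Incubated 1 h at 37 °C in pH 7.4 HEPES-bicarbonate saline with 1 mM CaCl2 and 0.5 g/L fatty-acid-free BSA plus test substance. Secreted insulin and acid-ethanol-extracted content measured by radioimmunoassay. Mean ± SE, n = 8.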

1321-N1 [14] = experiment: Selectivity for human FFA1 receptor expressed in human 1321N1 cells over 5HT transporter; type: cell-based
[15] = Plasma protein binding in human; type: ADME, cell-free; conditions: read-out: PPB (converted)
CYP1A2 = target: T2, CYP1A2 (Homo sapiens, UniProt P05177); experiment: Inhibition of CYP1A2 at 10 uM; type: ADME
T2 sequence (P05177 whole entry): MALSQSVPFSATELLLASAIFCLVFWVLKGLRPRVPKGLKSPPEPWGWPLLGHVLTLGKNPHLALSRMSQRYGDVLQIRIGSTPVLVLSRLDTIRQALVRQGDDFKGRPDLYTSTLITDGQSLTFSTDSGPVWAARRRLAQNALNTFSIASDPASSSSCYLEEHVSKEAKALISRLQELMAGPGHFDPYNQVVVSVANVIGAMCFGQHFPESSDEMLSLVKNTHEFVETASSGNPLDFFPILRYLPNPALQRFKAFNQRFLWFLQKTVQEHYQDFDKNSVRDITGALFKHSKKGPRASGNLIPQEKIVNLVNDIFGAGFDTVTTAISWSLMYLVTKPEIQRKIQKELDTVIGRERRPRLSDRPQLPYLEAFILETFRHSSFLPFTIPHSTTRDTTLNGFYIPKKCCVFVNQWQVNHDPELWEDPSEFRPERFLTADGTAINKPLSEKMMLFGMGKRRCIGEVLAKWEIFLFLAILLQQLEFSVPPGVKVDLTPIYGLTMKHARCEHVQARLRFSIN

1321-N1 [16] = experiment: Selectivity for human FFA1 receptor expressed in human 1321N1 cells over NTS1 receptor; type: cell-based
[17] = Octanol-water partition coefficient, log D of the compound at pH 7.4 by HPLC analysis; type: physicochemical
In short: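 Distribution between n-octanol and water (PBS), pH 7.4, determined experimentally.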

1321-N1 [18] = experiment: Selectivity for human FFA1 receptor expressed in human 1321N1 cells over 5HT2A receptor; type: cell-based
CYP2C9 = CYP2C9 (Homo sapiens, UniProt P11712); experiment: Inhibition of CYP2C9 at 10 uM; type: ADME
1321-N1 [19] = experiment: Selectivity for human FFA1 receptor expressed in human 1321N1 cells over 5HT1A receptor; type: cell-based
[20] = target: T1, Free fatty acid receptor 1; experiment: Agonist activity at human FFA1 receptor expressed in human 1321N1 cells assessed as calcium mobilization by fluorescence spectrophotometry; type: functional, cell-based
1321-N1 [21] = experiment: Selectivity for human FFA1 receptor expressed in human 1321N1 cells over Na+ channel; type: cell-based
[22] = target: T1, Free fatty acid receptor 1; experiment: Agonist activity at human FFA1 receptor expressed in human 1321N1 cells assessed as calcium mobilization by fluorescence spectrophotometry relative to 10 uM TUG-20; type: functional, cell-based
In short: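 Human FFA1 stably expressed in 1321N1 cells kept under G418 selection, 30000–40000 cells/well. After 24 h, washed in Krebs-HEPES pH 7.4 and loaded 1 h at 37 °C with 1.5 μM Oregon Green 488 BAPTA-1/AM. Compound injected at 10-fold concentration at 37 °C; fluorescence ex 485/em 520 nm over 50 × 0.4 s. Efficacy as % of maximal response to 10 μM TUG-20.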

[23] = Inhibition of P-glycoprotein at 100 uM
In short: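 P-glycoprotein inhibition tested at 100 μM compound.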

1321-N1 [24] = experiment: Selectivity for human FFA1 receptor expressed in human 1321N1 cells over 5HT5a receptor; type: cell-based
1321-N1 [25] = experiment: Selectivity for human FFA1 receptor expressed in human 1321N1 cells over 5HT7 receptor; type: cell-based
1321-N1 [26] = experiment: Selectivity for human FFA1 receptor expressed in human 1321N1 cells over CXCR2 receptor; type: cell-based
[27] = Permeability across methotrexate treated human HT-29 cells assessed as compound recovery; type: ADME, cell-based; conditions: read-out: Activity
In short: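 HT29-MTX mucus-producing cells, passage 32, grown 23 days (TEER > 750 Ω cm²). Compound at 100 μM (10 mM DMSO stock diluted 1:100 in buffer). […] Non-permeated drug measured for recovery. Monolayer integrity checked by 20 μM carboxyfluorescein after 1 h and TEER.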

1321-N1 [28] = experiment: Selectivity for human FFA1 receptor expressed in human 1321N1 cells over CB1 receptor; type: cell-based
[29] = target: Free fatty acid receptor 1 (Rattus norvegicus) (UniProt Q8K3T4); experiment: Agonist activity at FFA1 receptor in rat INS-1E cells assessed as increase in glucose-stimulated insulin production at 10 uM after 1 hr by radioimmunoassay in presence of 2.8 mM glucose; type: functional, cell-based; in short: as §1

T1 sequence (O14842 whole entry): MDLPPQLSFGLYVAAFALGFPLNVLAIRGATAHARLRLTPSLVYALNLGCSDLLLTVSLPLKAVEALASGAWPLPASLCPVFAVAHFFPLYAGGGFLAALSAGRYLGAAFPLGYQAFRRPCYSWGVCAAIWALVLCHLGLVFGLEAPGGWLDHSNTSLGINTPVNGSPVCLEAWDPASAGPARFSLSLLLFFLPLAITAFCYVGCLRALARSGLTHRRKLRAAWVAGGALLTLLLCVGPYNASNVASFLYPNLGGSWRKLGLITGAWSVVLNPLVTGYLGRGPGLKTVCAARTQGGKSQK
Sequence of Free fatty acid receptor 1 (Rattus norvegicus) (Q8K3T4 whole entry): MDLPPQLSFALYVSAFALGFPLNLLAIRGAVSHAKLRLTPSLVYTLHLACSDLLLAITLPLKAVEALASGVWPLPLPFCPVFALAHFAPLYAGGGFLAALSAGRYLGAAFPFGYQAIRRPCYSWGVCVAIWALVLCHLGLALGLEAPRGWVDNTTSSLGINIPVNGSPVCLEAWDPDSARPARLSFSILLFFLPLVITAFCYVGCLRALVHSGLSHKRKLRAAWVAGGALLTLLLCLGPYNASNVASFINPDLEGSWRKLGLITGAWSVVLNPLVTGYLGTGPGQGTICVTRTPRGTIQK
Sequence of CYP2C9 (P11712 whole entry): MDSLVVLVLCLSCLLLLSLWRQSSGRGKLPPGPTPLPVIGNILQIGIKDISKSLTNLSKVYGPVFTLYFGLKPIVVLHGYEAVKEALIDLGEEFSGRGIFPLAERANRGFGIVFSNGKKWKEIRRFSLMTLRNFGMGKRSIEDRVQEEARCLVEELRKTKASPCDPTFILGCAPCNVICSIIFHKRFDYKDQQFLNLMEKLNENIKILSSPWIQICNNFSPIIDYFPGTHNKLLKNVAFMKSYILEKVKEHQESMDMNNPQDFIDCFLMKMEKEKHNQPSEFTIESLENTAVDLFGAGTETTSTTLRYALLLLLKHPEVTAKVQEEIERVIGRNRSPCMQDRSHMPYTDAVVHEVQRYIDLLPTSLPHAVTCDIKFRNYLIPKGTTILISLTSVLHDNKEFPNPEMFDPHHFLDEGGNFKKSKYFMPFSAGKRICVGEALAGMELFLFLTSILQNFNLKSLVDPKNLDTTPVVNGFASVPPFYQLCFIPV
Sequence of CYP3A4 (P08684 whole entry): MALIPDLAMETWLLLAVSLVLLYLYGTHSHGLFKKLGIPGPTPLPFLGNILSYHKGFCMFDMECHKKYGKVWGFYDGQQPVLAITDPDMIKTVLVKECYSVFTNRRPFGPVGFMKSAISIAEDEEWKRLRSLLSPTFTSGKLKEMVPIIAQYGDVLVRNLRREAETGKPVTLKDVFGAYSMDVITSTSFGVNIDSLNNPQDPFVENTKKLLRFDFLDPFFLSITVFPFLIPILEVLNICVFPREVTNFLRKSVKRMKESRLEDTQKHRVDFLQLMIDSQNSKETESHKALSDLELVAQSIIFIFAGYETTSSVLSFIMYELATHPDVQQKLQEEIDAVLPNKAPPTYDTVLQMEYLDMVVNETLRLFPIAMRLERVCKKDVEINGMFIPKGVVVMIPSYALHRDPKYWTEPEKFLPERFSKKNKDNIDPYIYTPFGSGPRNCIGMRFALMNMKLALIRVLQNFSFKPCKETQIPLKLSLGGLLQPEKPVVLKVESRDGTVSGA
Sequence of CYP2D6 (P10635 whole entry): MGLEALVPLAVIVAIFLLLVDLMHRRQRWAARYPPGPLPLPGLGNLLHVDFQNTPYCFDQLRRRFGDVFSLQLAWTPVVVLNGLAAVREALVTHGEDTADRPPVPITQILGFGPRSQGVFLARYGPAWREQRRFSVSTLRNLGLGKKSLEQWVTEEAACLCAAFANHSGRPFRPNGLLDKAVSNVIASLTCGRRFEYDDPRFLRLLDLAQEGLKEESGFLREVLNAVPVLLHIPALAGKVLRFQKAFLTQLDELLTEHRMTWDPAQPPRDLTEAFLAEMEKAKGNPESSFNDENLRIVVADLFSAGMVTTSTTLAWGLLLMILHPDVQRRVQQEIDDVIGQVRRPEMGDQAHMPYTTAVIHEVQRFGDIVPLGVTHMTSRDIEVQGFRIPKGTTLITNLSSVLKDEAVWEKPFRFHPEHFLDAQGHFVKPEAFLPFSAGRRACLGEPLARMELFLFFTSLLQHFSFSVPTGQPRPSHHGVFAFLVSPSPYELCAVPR

With `O=C(O)CCc1ccc(C#Cc2cc(Cl)nc(Cl)c2)cc1` the Selectivity ratio (1321-N1 [1]) was > 100, the Selectivity ratio (1321-N1 [2]) was > 100 and the Selectivity ratio (1321-N1 [3]) was > 100. For the same molecule, the Selectivity ratio (1321-N1 [4]) was > 100, the Selectivity ratio (1321-N1 [5]) was > 100 and the inhibition at 10 µM (CYP3A4) was 5%. For the same molecule, the inhibition at 10 µM (CYP2D6) was 5%, the logD [6] was 1.97 and the Selectivity ratio (1321-N1 [7]) was > 100. For the same molecule, the Selectivity ratio (1321-N1 [8]) was > 100, the Selectivity ratio (1321-N1 [9]) was > 100 and the Selectivity ratio (1321-N1 [10]) was > 100. The Activity [11] was “Active”, the Selectivity ratio (1321-N1 [12]) was > 100 and the Activity [13] was 60%. The Selectivity ratio (1321-N1 [14]) was > 100, the fraction unbound [15] was 0.031 and the inhibition at 10 µM (CYP1A2) was -7%. For the same molecule, the Selectivity ratio (1321-N1 [16]) was > 100, the logD [17] was 1.97 and the Selectivity ratio (1321-N1 [18]) was > 100. For the same molecule, the inhibition at 10 µM (CYP2C9) was -4%, the Selectivity ratio (1321-N1 [19]) was > 100 and the EC50 [20] was 40.7 nM. The Selectivity ratio (1321-N1 [21]) was > 100, the Efficacy [22] was 103% and the inhibition [23] was -1.9%. The Selectivity ratio (1321-N1 [24]) was > 100, the Selectivity ratio (1321-N1 [25]) was > 100 and the Selectivity ratio (1321-N1 [26]) was > 100. The recovery [27] was 63%, the Selectivity ratio (1321-N1 [28]) was > 100 and the Activity [29] was “inactive”.
